Experimental findings from ChEMBL document CHEMBL1131161 (J Med Chem, 1998) are described below.

Each structure is given as a SMILES string. Some results are limits rather than exact numbers.

In one test the target is T1, Glucocorticoid receptor (Homo sapiens, UniProt P04150).
T1 sequence (P04150 whole entry): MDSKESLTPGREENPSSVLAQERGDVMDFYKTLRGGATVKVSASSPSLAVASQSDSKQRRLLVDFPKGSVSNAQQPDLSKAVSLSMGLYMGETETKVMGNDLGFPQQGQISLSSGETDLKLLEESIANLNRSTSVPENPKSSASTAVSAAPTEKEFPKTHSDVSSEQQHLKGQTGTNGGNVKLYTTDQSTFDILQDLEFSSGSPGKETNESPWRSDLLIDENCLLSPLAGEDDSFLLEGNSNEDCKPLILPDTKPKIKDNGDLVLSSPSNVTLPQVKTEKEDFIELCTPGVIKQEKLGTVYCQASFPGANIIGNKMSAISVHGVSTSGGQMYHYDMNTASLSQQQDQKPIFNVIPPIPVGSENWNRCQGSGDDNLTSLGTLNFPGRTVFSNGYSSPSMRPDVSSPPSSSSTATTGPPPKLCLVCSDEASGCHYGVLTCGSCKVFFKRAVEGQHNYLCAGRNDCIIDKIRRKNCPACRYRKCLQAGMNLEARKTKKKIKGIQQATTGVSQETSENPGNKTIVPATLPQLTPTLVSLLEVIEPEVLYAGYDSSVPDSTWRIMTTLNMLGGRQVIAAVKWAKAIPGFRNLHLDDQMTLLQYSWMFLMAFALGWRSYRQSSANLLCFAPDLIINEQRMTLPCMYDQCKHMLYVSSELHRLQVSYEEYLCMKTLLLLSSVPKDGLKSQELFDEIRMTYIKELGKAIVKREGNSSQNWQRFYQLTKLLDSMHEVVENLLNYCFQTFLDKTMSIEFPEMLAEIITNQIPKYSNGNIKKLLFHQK
Kind of test: Inhibitory activity (IC50) against human glucocorticoid receptor expressed in CV-1 cells.
Conditions: not given
In kind it is cell-based. Summed up: (§1)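 Cotransfection assays in CV-1 cells with a luciferase reporter, read as normalized LUC expression. In antagonist mode, the reference agonists were DHT for hAR, dexamethasone for hGR and aldosterone for hMR. Antagonist efficacy was expressed as the percent of maximal inhibition of the agonist. Values are means of at least three separate experiments in triplicate, or of two experiments.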
As to `CC1=CC(C)(C)Nc2ccc3c(c21)/C(=C/c1cc(F)ccc1F)Oc1ccccc1-3`, the midpoint of inhibition, the IC50, lay at 371 nM.

`CC1=CC(C)(C)Nc2ccc3c(c21)/C(=C/c1ccccc1C)Oc1ccccc1-3` showed an IC50 of 1050 nM.

`CC1=CC(C)(C)Nc2ccc3c(c21)/C(=C/c1ccc(F)c(F)c1)Oc1ccccc1-3` gave an IC50 of 1650 nM.

For the next test, the target named is T2, Progesterone receptor (Homo sapiens, UniProt P06401).
T2 sequence (P06401 whole entry): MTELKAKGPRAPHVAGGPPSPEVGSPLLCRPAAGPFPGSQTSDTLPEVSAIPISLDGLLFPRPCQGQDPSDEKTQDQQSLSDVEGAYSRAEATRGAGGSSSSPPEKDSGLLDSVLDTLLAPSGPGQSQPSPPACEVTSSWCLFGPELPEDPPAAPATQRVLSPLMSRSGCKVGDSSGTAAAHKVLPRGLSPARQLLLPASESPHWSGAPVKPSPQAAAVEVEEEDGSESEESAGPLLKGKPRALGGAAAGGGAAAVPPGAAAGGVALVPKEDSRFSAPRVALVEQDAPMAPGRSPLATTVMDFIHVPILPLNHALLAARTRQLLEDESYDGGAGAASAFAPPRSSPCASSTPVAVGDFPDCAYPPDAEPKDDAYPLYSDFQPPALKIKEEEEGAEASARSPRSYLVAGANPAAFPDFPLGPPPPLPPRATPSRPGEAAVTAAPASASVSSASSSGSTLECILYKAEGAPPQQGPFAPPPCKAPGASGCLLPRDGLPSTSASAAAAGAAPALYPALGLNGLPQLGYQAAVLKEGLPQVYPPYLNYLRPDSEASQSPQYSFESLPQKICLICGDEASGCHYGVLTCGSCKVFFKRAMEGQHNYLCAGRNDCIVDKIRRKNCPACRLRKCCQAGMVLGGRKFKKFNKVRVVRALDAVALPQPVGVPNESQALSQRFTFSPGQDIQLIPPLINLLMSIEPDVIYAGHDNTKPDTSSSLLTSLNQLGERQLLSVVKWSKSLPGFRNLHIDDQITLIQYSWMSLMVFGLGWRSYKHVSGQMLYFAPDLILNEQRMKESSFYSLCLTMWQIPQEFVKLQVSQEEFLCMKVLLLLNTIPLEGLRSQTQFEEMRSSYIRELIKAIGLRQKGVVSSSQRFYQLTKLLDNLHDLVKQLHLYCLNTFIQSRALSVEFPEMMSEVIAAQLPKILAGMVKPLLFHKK
In words: Effective concentration (EC50) against human progesterone receptor expressed in CV-1 cell. The format is functional, cell-based.
Conditions: not given
Consider `CC1=CC(C)(C)Nc2ccc3c(c21)/C(=C/c1cc(F)ccc1F)Oc1ccccc1-3`, for which the midpoint of the response, the EC50, lay at 14.7 nM.

For the molecule `CC1=CC(C)(C)Nc2ccc3c(c21)/C(=C/c1ccccc1C)Oc1ccccc1-3`, a half-maximal response (EC50) required 5.7 nM.

In the case of `CC1=CC(C)(C)Nc2ccc3c(c21)/C(=C/c1ccc(F)c(F)c1)Oc1ccccc1-3`, a half-maximal response (EC50) required 14.7 nM.

Another test has as its target T2, Progesterone receptor. In words: Binding affinity against human progesterone receptor.
Conditions: not given
`CC1=CC(C)(C)Nc2ccc3c(c21)/C(=C/c1cc(F)ccc1F)Oc1ccccc1-3` displayed a Ki of 1.5 nM.

For `CC1=CC(C)(C)Nc2ccc3c(c21)/C(=C/c1ccccc1C)Oc1ccccc1-3`, the Ki worked out at 0.66 nM.

In the case of `CC1=CC(C)(C)Nc2ccc3c(c21)/C(=C/c1ccc(F)c(F)c1)Oc1ccccc1-3`, the Ki amounted to 3.6 nM.

A further test deals with Estrogen receptor (Homo sapiens, UniProt Q92731+P03372).
Experiment: not given
To be noted: cv-1.
For the molecule `CC1=CC(C)(C)Nc2ccc3c(c21)/C(=C/c1cc(F)ccc1F)Oc1ccccc1-3`, the IC50 is > 10000 nM.

Regarding `CC1=CC(C)(C)Nc2ccc3c(c21)/C(=C/c1ccccc1C)Oc1ccccc1-3`, the IC50 is given as < 20 nM.

For the molecule `CC1=CC(C)(C)Nc2ccc3c(c21)/C(=C/c1ccc(F)c(F)c1)Oc1ccccc1-3`, the IC50 is > 10000 nM.

The target of a further test is T3, Mineralocorticoid receptor (Homo sapiens, UniProt P08235).
T3 sequence (P08235 whole entry): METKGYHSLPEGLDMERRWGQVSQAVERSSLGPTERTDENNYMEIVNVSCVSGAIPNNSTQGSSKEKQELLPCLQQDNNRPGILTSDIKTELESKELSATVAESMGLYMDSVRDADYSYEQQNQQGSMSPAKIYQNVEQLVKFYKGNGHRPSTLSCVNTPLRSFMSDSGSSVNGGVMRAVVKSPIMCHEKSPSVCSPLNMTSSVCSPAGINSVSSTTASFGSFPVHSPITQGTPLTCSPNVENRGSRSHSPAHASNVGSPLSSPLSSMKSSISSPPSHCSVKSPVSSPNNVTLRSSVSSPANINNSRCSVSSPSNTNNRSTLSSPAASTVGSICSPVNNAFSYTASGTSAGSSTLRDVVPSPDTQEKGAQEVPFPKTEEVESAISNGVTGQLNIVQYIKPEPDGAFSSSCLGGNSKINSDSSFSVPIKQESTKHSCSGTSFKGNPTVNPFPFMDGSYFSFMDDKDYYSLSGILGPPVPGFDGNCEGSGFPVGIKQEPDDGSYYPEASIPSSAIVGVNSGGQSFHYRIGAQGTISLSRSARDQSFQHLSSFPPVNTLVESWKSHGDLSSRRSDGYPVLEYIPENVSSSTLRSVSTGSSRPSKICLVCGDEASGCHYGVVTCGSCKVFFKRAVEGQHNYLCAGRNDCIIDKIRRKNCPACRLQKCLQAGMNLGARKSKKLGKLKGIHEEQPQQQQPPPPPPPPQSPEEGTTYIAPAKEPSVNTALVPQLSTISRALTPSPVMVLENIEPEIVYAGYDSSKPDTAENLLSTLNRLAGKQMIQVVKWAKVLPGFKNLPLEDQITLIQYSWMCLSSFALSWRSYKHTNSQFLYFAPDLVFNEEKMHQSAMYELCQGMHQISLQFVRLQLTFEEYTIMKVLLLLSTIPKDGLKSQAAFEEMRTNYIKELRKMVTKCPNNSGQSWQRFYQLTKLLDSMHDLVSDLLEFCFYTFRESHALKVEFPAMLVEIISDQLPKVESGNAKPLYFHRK
Kind of test: Inhibitory activity (IC50) against human mineralocorticoid receptor expressed in CV-1 cells. The format is cell-based.
Conditions: not given
An outline of the steps: as §1
Consider `CC1=CC(C)(C)Nc2ccc3c(c21)/C(=C/c1cc(F)ccc1F)Oc1ccccc1-3`, for which the 50% inhibitory concentration (IC50) was > 10000 nM.

For `CC1=CC(C)(C)Nc2ccc3c(c21)/C(=C/c1ccccc1C)Oc1ccccc1-3`, the IC50 was > 10000 nM.

`CC1=CC(C)(C)Nc2ccc3c(c21)/C(=C/c1ccc(F)c(F)c1)Oc1ccccc1-3`: the IC50 was > 10000 nM.

For the next test, the target named is T1, Glucocorticoid receptor. Kind of test: biochemical.
Conditions: not given
The molecule `CC1=CC(C)(C)Nc2ccc3c(c21)/C(=C/c1cc(F)ccc1F)Oc1ccccc1-3` had a Ki of 173 nM.

As to `CC1=CC(C)(C)Nc2ccc3c(c21)/C(=C/c1ccccc1C)Oc1ccccc1-3`, the Ki came to 564 nM. Compared with the last molecule, the Ki is about 3.3-fold higher.

Turning to `CC1=CC(C)(C)Nc2ccc3c(c21)/C(=C/c1ccc(F)c(F)c1)Oc1ccccc1-3`, the Ki was found to be 237 nM.

The test system of a further test is CV-1. In words: Inhibitory concentration in CV-1 cell. The format is functional, cell-based, Cercopithecidae. Particulars: Chlorocebus aethiops.
Consider `CC1=CC(C)(C)Nc2ccc3c(c21)/C(=C/c1cc(F)ccc1F)Oc1ccccc1-3`, for which the IC50 is > 10000 nM.

For `CC1=CC(C)(C)Nc2ccc3c(c21)/C(=C/c1ccccc1C)Oc1ccccc1-3`, the IC50 was > 10000 nM.

In the case of `CC1=CC(C)(C)Nc2ccc3c(c21)/C(=C/c1ccc(F)c(F)c1)Oc1ccccc1-3`, the IC50 was > 10000 nM.

A word on the IC50: it is the point on the concentration scale where inhibition reaches its midpoint. A lower IC50 goes with inhibition by little substance. One may read the EC50 as the concentration needed to bring the measured effect to its halfway point. Low values mean an effect from little substance, high ones a need for much substance. A word on the Ki: it is a dissociation constant, usually derived from enzyme kinetics or from competition with a known ligand. Low values mean tighter binding, high ones weaker binding.
